What follows are compounds tested on HL-60 (assay: Antiproliferative activity against human HL60 cells after 72 hrs by MTT assay). Conditions: HL-60, 72 h.
Format: functional
Outline: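 HL-60 cells from ATCC grown in phenol red-free RPMI-1640 with 10% FBS at 37 °C, 5% CO2. Seeded 5,000 cells/well, treated at ten concentrations in quadruplicate (final 0.5% DMSO; vehicle control 0.5% DMSO). After 72 h, MTT (2.5 mg/mL solution) added for 4 h, formazan dissolved in acidic isopropanol/Triton for 16 h, A570 read. GI50 set relative to a Day 0 density plate; 95% CI given.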
Compound `C/C1=C\CC[C@@]2(C)O[C@@H]2[C@H]2OC(=O)[C@@H](CN3CCC(F)(F)CC3)[C@@H]2CC1` has a GI50 of 690 nM, an LC50 (concentration killing 50% of cells) of 17.7 µM and a TGI of 5.58 µM.
For `C/C1=C/CC[C@@]2(C)O[C@@H]2[C@H]2OC(=O)[C@@H](CN3CCCCC3)[C@@H]2CC1`, the GI50 was 840 nM, the LC50 (concentration killing 50% of cells) was 10.1 µM and the TGI was 3.99 µM.
With `C/C1=C/CC[C@@]2(C)O[C@@H]2[C@H]2OC(=O)[C@@H](CN3CC[C@H](F)C3)[C@@H]2CC1` the GI50 was 24700 nM and the TGI was 46.2 µM.
`C/C1=C/CC[C@@]2(C)O[C@@H]2[C@H]2OC(=O)[C@@H](CN3CCC(F)CC3)[C@@H]2CC1` showed a GI50 of 1770 nM, an LC50 (concentration killing 50% of cells) of 8.07 µM and a TGI of 5.7 µM.
With `C/C1=C/CC[C@@]2(C)O[C@@H]2[C@H]2OC(=O)[C@@H](CN3CCCC3)[C@@H]2CC1` the GI50 was 750 nM, the LC50 (concentration killing 50% of cells) was 2.54 µM and the TGI was 1.74 µM.
For `C/C1=C/CC[C@@]2(C)O[C@@H]2[C@H]2OC(=O)[C@@H](CN3CCCC(C(F)(F)F)C3)[C@@H]2CC1` (stereo partly specified), the GI50 was 1690 nM, the LC50 (concentration killing 50% of cells) was 21.3 µM and the TGI was 7.29 µM.
`C=C1C(=O)O[C@@H]2C3O[C@]3(C)CC/C=C(\C)CC[C@@H]12` (stereo partly specified) was tested, and the GI50 was 520 nM and the TGI was 1.36 µM.
`C/C1=C/CC[C@@]2(C)O[C@@H]2[C@H]2OC(=O)[C@@H](CN3CCCC(F)C3)[C@@H]2CC1` (stereo partly specified) showed a GI50 of 1130 nM and a TGI of 12.2 µM.
`C/C1=C/CC[C@@]2(C)O[C@@H]2[C@H]2OC(=O)[C@@H](CN3CC[C@@H](F)C3)[C@@H]2CC1` showed a GI50 of 580 nM, an LC50 (concentration killing 50% of cells) of 1.66 µM and a TGI of 1.18 µM.
For `C/C1=C/CC[C@@]2(C)O[C@@H]2[C@H]2OC(=O)[C@@H](CN3CCC(C(F)(F)F)CC3)[C@@H]2CC1`, the GI50 was 1000 nM, the LC50 (concentration killing 50% of cells) was 3.11 µM and the TGI was 2.14 µM.
`C/C1=C/CC[C@@]2(C)O[C@@H]2[C@H]2OC(=O)[C@@H](CN3CCCC(F)(F)C3)[C@@H]2CC1` gave a GI50 of 16900 nM.
In the case of `C/C1=C/CC[C@@]2(C)O[C@@H]2[C@H]2OC(=O)[C@@H](CN3CCC(F)(F)C3)[C@@H]2CC1`, the GI50 is reported as 8320 nM, the LC50 (concentration killing 50% of cells) is reported as 23.8 µM and the TGI is reported as 18.3 µM.

From ChEMBL document CHEMBL2040707, “Fluorinated amino-derivatives of the sesquiterpene lactone, parthenolide, as (19)f NMR probes in deuterium-free environments” (2011)
